# Screening results from PubChem.
# This is a sample that favours compounds with a hit; in the whole collection about 1.9% have one here.
# TbMetRS inhib: Trypanosoma brucei MetRS inhibition | 360,000 compounds, 0.4% hits | purified T. brucei MetRS, ATP depletion, Kinase-Glo luminescence | inhibition, % at 11.9 µM;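 active = inhibition above a per-plate cutoff of the control wells' mean inhibition plus 3 SD, cut at about 5.5% in these data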;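 also: 0% = DMSO wells median and 100% = median of wells with control inhibitor compound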
#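 Test system – parasite MetRS enzyme · Reagent – substrates ATP, L-methionine and bulk Escherichia coli tRNA · Doses – 11.9 µM compound single dose, 0.9% DMSO · Times – 15 min enzyme-compound preincubation, 2 h reaction, 10 min detection, 25 °C · Signal – Kinase-Glo luminescence, ATP depletion format · Controls – DMSO-only wells as low control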
# PLCg1 inh: PLC-gamma1 (human) inhibition, primary screen | P19174 | purified PLC-gamma1, fluorogenic substrate, fluorescence | inhibition, % at 12.2 µM | 370,000 compounds, 0.84% hits
# Target sequence (P19174 whole entry, looked up): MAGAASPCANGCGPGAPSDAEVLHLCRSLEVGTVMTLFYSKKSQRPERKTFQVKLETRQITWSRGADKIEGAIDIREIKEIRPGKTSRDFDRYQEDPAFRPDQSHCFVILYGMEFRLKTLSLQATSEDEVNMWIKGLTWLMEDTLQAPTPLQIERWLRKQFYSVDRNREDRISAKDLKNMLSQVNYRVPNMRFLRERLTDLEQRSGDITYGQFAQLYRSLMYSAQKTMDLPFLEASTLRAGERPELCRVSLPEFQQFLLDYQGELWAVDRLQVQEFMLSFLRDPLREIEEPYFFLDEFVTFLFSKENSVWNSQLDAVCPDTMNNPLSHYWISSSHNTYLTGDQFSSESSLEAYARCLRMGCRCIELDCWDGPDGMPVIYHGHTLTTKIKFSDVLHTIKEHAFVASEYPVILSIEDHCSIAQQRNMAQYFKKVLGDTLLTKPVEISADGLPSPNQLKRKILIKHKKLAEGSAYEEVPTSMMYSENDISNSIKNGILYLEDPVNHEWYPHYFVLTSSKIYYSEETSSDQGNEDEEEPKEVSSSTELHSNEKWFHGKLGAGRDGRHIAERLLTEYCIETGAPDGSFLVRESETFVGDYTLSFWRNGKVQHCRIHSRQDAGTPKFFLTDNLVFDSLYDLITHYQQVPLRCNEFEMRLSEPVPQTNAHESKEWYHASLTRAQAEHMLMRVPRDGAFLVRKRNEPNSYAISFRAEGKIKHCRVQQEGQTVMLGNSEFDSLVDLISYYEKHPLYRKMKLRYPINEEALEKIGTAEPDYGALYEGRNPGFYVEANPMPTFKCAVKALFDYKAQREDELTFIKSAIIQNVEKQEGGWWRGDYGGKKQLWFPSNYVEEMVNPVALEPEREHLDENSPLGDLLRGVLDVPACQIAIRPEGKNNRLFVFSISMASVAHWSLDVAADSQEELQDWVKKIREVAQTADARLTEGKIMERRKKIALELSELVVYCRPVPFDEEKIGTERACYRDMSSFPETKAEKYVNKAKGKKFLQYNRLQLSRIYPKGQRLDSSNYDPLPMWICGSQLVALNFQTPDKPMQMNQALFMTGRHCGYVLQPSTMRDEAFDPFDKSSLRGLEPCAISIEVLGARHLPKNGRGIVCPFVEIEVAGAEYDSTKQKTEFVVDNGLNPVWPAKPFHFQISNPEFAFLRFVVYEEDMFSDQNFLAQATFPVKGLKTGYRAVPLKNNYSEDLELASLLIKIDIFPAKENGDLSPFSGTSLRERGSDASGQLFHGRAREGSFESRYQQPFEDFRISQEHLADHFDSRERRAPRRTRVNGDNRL
# HGIII-sPLA2 inh: Inhibits HGIII-sPLA2 liposome hydrolysis, primary screen; QFRET BODIPY PC-A2 liposome hydrolysis, fluorescence; inhibition, % at 12.2 µM; 370,000 compounds, 0.56% hits;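 active = inhibition above mean plus 3 SD of compounds lying within the high and low control bounds, cut at about 19% in these data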;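 also: 0% = median of test compound wells and 100% = no enzyme DMSO wells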
# PLC-beta3 inh: PLC-beta3 (human) inhibition, primary screen. Q01970. Purified PLC-beta3, fluorogenic substrate, fluorescence. inhibition, % at 12.2 µM. 370,000 compounds, 0.18% hits. AID 720704; in the data active = inhibition above about 11%;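 also: 0% = median of compound wells on plate and 100% = full blocker control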
# DAGLB inh: diacylglycerol lipase beta (human) inhibition | Q8NCG7 | HEK293T DAGLB membrane lysate, EnzChek fluorogenic substrate | inhibition, % at 5.17 µM | 340,000 compounds, 0.059% hits | AID 504411; in the data active = inhibition above about 34%;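 also: 0% = enzyme with vehicle and 100% = wells lacking enzyme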
# PLCg1 ctr: PLC-gamma1 inhibition, counter-screen for PLC-beta3 hits. shares compounds with PLCg1 inh. purified PLC-gamma1, fluorogenic substrate, fluorescence. inhibition, % at 12.3 µM. 3,300 compounds, 3.1% hits
# PLCb3 confirm: confirmation of human PLC-beta3 inhibitors; shares compounds with PLCg1 inh; purified PLC-beta3, fluorogenic substrate fluorescence; inhibition, % at 12.3 µM; 3,300 compounds, 1% hits; AID 743261; in the data active = inhibition above about 11%
# * hit, by the source's call; nt = no result given. Rule as the data show it, unless noted: active = inhibition above about 9.5%; inactive = the rest.
SMILES,TbMetRS inhib,PLCg1 inh,HGIII-sPLA2 inh,PLC-beta3 inh,DAGLB inh,PLCg1 ctr,PLCb3 confirm
CCOc1ccc2[nH]c3c(NCCN(C)C)ncnc3c2c1,0.4,-80.0,2.3,-132.1,1.5,nt,nt
COc1ccc(CCNC(=O)Nc2nc(C(N)Cc3ccccc3)cs2)cc1OC (stereo not given),-0.2,9.6*,-7.6,6.7,nt,-4.2,0.9
COc1ccc(NS(=O)(=O)c2ccc(SC)cc2)cc1,-0.8,12.4*,-11.8,0.1,-3.4,7.9,1.5
COc1ccc(N2CCN(C(=O)CCCn3c(=O)[nH]c4cc(Cl)ccc4c3=O)CC2)cc1,0.6,10.7*,4.7,7.2,1.5,-11.7,-7.7
COc1ccc(C2C(C(=O)NCCCN3CCOCC3)c3ccccc3C(=O)N2c2ccc(OC)cc2)cc1 (stereo not given),-0.9,4.7,-12.6,11.5*,-1.3,-3.0,-5.6
O=C(C1CCCN(S(=O)(=O)c2cccc3nonc23)C1)N1CCN(c2ccccc2Cl)CC1 (stereo not given),-0.3,14.0*,-5.5,7.2,-3.0,-0.9,3.6
CC(NC(=O)C(c1ccccc1)c1ccccc1)c1ccccc1 (stereo not given),-1.1,16.4*,1.1,9.1,-5.8,8.4,0.6
NS(=O)(=O)c1ccccc1,-0.1,15.4*,12.1,11.2*,-1.8,0.1,-6.0
CC(SC(C)C(=O)NN=Cc1cccc(Cl)c1)C(=O)NN=Cc1cccc(Cl)c1 (stereo not given),-0.1,9.1,5.4,11.1*,3.1,-12.3,-3.5
COc1ccccc1NS(=O)(=O)c1ccc2ccccc2c1,-1.3,-6.8,-13.0,-11.3,-8.8,nt,nt
O=C1NC(=S)SC1=C1CCCC1,-0.7,25.6*,6.1,3.7,2.1,16.2*,-2.4
Cn1c(SCC(=O)N2CCOCC2)nnc1-c1ccccc1,-0.4,8.9,-1.8,12.0*,0.2,-4.3,-1.6
Cc1ccccc1N1CCN(C2=Nc3ccccc3Sc3ccccc32)CC1,nt,0.9,4.8,-3.3,nt,nt,nt
CC(C)c1[nH]nc2c1C(c1ccc3c(c1)OCO3)NC2=O (stereo not given),nt,1.0,4.6,4.9,nt,nt,nt
CCCCOCCCNC(=O)C[C@H]1C[C@@]2(C(=O)OC)C(=C[C@H](C3CCCC3)O[C@@H]2C)N(Cc2ccc(Cl)cc2Cl)C1=O,nt,-0.4,-5.4,4.2,nt,nt,nt
Cc1ccc(NC(=O)C2CC3CCC2C3)cc1 (stereo not given),nt,-0.8,13.3,-1.1,nt,nt,nt
Cc1ccc(S(=O)(=O)N(C)CCCC(=O)N2CCN(C=O)CC2)cc1,-1.1,10.5*,-0.8,11.3*,1.0,-1.0,5.6
COc1ccc(-n2c(=S)[nH]c3cc(C(=O)N(C)Cc4ccccc4)ccc3c2=O)cc1,-0.1,11.9*,12.3,1.4,-3.3,0.6,2.3
CC(C)C[C@H](NC(=O)c1nc[nH]c1C(=O)N[C@@H](CC(C)C)C(=O)OCc1ccccc1)C(=O)OCc1ccccc1,-0.5,2.2,-10.9,3.7,-8.3,nt,nt
CN(C)S(=O)(=O)c1cc(NC(=O)[C@H](Cc2ccccc2)N2C(=O)c3ccccc3C2=O)ccc1Cl,-0.4,7.0,-11.2,10.8*,-0.4,7.4,5.6
C/C(=N\NC(N)=S)c1ccccc1,-1.0,1.0,3.9,-5.5,-1.4,nt,nt
Cc1cc(Br)c2nc(-c3ccc(F)cc3)c(Cc3cccc(Cl)c3)n2c1,nt,-5.4,-4.1,-5.3,nt,nt,nt
Cc1cc(C)c(NC(=O)/C=C\C(=O)O)c([N+](=O)[O-])c1,-0.6,0.8,0.2,2.9,0.4,nt,nt
N#Cc1ccccc1OCC(=O)NNC(=O)CCC1CCCC1,-0.2,11.7*,-12.5,0.6,-1.4,-5.8,-3.1
CC(=O)NC(c1cccc(F)c1)c1nc(/C=C/c2ccccc2)cs1 (stereo not given),-0.1,10.2*,-35.8,8.1,nt,-8.1,-6.4
CC(N)(C(=O)O)c1cccc(OCc2cccc(Cl)c2)c1 (stereo not given),-0.3,10.7*,2.0,4.4,-5.4,-3.2,-4.8
C=CCc1cccc(CNc2nc3ccccc3n2CCN2CCOCC2)c1O,3.0,10.0*,5.0,13.6*,1.3,-5.1,0.6
COC(=O)C[C@H]1C=C[C@@H](C(C(=O)OC)C(=O)OC)CN1C(C)=O,-0.5,30.6*,9.3,0.2,-0.1,5.8,1.4
